Assay outcomes (PubChem)
This is a sample that favours compounds with a hit; in the whole collection about 3.4% have one here.
AHR activator = AHR activators, primary screen, cell-based, luminescence, luciferase reporter, human; actives 2.5% (n = 320,000); activation, % at 5 µM; Aryl hydrocarbon receptor (Homo sapiens), P35869; AHR-responsive luciferase reporter cells; in the data active means activation above about 47%;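 further: 0% = vehicle wells and 100% = reference agonist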
UCH37 DUB inh = inhibitors of human UCH37 deubiquitinase, primary screen, biochemical, Ub-AMC cleavage, fluorescence | purified proteasome/UCH37 | inhibition, % (test concentration not listed) | actives 0.33% (n = 330,000);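 active means mean inhibition over replicate wells above about 20%, limit read from the data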;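 further: 0% = compound-free wells with enzyme and 100% = wells lacking proteasome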
Target sequence (Q9Y5K5 whole entry, looked up): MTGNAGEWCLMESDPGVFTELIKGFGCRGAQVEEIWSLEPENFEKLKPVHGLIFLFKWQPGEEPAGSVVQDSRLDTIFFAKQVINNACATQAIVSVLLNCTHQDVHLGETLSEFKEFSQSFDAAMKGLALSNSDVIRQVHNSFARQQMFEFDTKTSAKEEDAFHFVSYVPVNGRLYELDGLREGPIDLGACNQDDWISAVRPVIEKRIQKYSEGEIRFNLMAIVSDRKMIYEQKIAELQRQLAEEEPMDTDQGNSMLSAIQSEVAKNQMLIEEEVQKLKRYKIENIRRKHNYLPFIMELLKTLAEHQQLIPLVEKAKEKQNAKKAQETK
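Schedule: 30 min plus 25 min, room temperature / Material: human UCH37 within purified proteasomes / Technique: AMC fluorescence intensity at 355/460 nm / Buffer or medium: pH 7.4 Tris-HCl (50 mM) with ovalbumin, ATP-MgCl2, DTT / Controls: wells without proteasome as full block, compound-free enzyme plus substrate as uninhibited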
Arrestin-AP2 inh = inhibitors of beta-arrestin/AP2 binding, primary screen, biochemical, GPCR trafficking, flow cytometry; FITC-arrestin peptide / GST-AP2 beads; AP2 beta2 appendage carries R879A mutation; actives 0.31% (n = 340,000); inhibition, % at 10 µM;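 active means inhibition above a set limit, near 3 SD of compounds lacking own fluorescence, cut at about 54% in these data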;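 further: plate controls were DMSO wells for no effect and 5 µM unlabelled arrestin peptide for full effect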
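Test system: GST-tagged AP2 beta2-adaptin appendage (R879A) on 4 µm glutathione beads; also added: fluorescein-tagged arrestin peptide at 50 nM final; timing: 12 min plus 1 h, RT; signal: flow cytometry, FL1 (488/535 nm); read-out: percent drop in bead-associated FITC signal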
PolyA inhibitor = polyadenylation inhibitors in yeast reporter cells, primary screen, luminescence, S. cerevisiae | S. cerevisiae SKY197-pL101 polyadenylation reporter, beta-gal luminescence; efflux-impaired pdr1/pdr3 knockout yeast; score 100 = 6 SD above DMSO | activity score, % at 12 µM | actives 0.02% (n = 300,000) | AID 1875, 2009;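 active means lowest replicate activity score at least 50, where 100 means six control SD above control mean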;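 further: yeast exposed to compound for 9 h at 30 °C; higher score means more reporter readthrough which indicates perturbed polyadenylation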
APOBEC3G inh = APOBEC3G DNA deaminase inhibitors, primary screen, biochemical, fluorescence, single-stranded DNA substrate, uHTS; DNA dC->dU-editing enzyme APOBEC-3G (Homo sapiens), Q9HC16; recombinant A3G, ssDNA deamination FAM/TAMRA fluorescence; inhibition, % at 20 µM; actives 0.28% (n = 330,000); AID 493012, 2011;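 active means inhibition of at least 40% at 20 µM, with no more than 30% in the related APOBEC3A deaminase screen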;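 further: plate controls were DMSO wells with A3G for no effect and wells lacking A3G enzyme for full effect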
APOBEC3A inh = APOBEC3A ssDNA deaminase inhibitors, primary screen, selectivity assay for APOBEC3G inhibitor project, biochemical, FAM/TAMRA oligo cleavage fluorescence | DNA dC->dU-editing enzyme APOBEC-3A (Homo sapiens), P31941 | recombinant A3A, FAM/TAMRA ssDNA deamination fluorescence | inhibition, % at 20 µM | actives 0.41% (n = 330,000) | AID 493011, 2011;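 active means at least 40% inhibition at 20 µM here, with at most 30% in a related deaminase screen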;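 further: plate controls were A3A with DMSO for no effect and wells lacking A3A enzyme for full effect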
Target sequence (P31941 whole entry, looked up): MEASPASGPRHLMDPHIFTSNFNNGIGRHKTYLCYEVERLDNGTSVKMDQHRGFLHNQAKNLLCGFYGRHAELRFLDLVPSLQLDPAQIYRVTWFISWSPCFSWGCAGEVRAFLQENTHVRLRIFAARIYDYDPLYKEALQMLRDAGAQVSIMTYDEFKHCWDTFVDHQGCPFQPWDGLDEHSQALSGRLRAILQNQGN
Active calls of the source: *; / = no result shown.

SMILES | AHR activator | UCH37 DUB inh | Arrestin-AP2 inh | PolyA inhibitor | APOBEC3G inh | APOBEC3A inh
O=S(=O)(c1cc(O)ccc1O)c1cccc2c(S(=O)(=O)c3cc(O)ccc3O)cccc12 | 2 | / | 2 | -15 | 70 | 98
CCn1c(=N)n(CC(=O)c2ccc(OC)cc2)c2ccccc21 | 66* | 3 | -2 | 7 | 0 | -1
Cc1cc(C)cc(Nc2nc3ccccc3c(=O)[nH]2)c1 | 77* | -2 | 1 | -6 | -3 | 1
COc1ccc(NC(=O)c2oc3ccccc3c2NC(=O)c2ccco2)cc1 | 69* | -9 | -14 | -1 | -3 | -6
Cc1cc(C)cc(NC(=O)Nc2cccc(S(N)(=O)=O)c2)c1 | 58* | 5 | 8 | -3 | 3 | 1
Nc1ccccc1C(=O)N=Nc1[nH]c(N)c2ccccc12 | 61* | 9 | -8 | 0 | -4 | -2
O=C(O)CCC(=NNC(=O)CNC(=O)c1ccc(F)cc1)c1ccccc1 | / | 5 | / | / | / | /
CC(=O)Nc1ccc(NC(=O)CC(C)=NNC(=O)c2cccc3ccccc23)cc1 | / | 1 | / | / | / | /
COc1ccccc1-c1n[nH]c(=S)n1N | 7 | 1 | -35 | 22 | -2 | -6
COc1ccc2c(c1)oc1c(SCc3nc4ccccc4[nH]3)nc(C)nc12 | 54* | 6 | 4 | / | -7 | -1
CCCn1c(=N)c(C(=O)NC2CCCC2)cc2c(=O)n3cccc(C)c3nc21 | 57* | -408 | -26 | -5 | -2 | -15
Cc1nc(N)sc1-c1csc(Nc2ccccn2)n1 | / | 1 | -1 | 8 | / | /
CN(C)c1ccc(/C=N/NC(=O)c2ccccc2)cc1 | 47* | / | -4 | 16 | -5 | -1
Cc1cccc2sc(NNC(=O)c3cc(=O)c4ccccc4o3)nc12 | 67* | / | 22 | -19 | -3 | 0
CCC(C)[C@H](NC(=O)NCCC1=CCCCC1)C(=O)OC (stereo partly drawn) | -1 | 25* | 5 | -5 | -3 | -4
Cc1ccc(-c2cn(-c3ccccc3)c3[n+]2CCCS3)cc1 | 1 | 4 | 12 | 5 | -7 | -8
Cc1cnc(NC(=O)c2ccc(-c3ccc([N+](=O)[O-])cc3)o2)s1 | 14 | 2 | 5 | / | -6 | 4
COc1ccc(S(=O)(=O)N2CCN(C(=O)CN3C(=O)NC4(CCCC4)C3=O)CC2)cc1 | -1 | 0 | -2 | 4 | 0 | 12
COc1ccc(Nc2nc(N)c([N+](=O)[O-])c(NCc3ccccc3)n2)cc1 | 17 | 7 | 8 | -17 | -5 | -1
Cc1cccc(N2CCN(Cc3ccc([N+](=O)[O-])o3)CC2)c1C | 57* | 4 | -20 | -12 | -7 | -6
CN(C)C(=O)CSc1nc2cc(S(=O)(=O)N3CCOCC3)ccc2o1 | -1 | -2 | -18 | / | 23 | -1
O=[N+]([O-])c1cc(Br)cc(C=Nn2cnnc2)c1O | / | 15 | / | / | / | /
CCOC(=O)Cn1c(=N)n(CCOc2ccc(OC)cc2)c2ccccc21 | 2 | 1 | 35 | -7 | -2 | 0
OCCOCCn1c(CCNc2nc(-c3ccc(Cl)cc3)cs2)nc2cc(Cl)c(Cl)cc21 | 59* | 7 | -1 | -19 | 0 | -1
Cc1nc(Nc2ccc(Cl)cc2)c(C#N)c(=O)[nH]1 | 71* | -36 | 9 | -5 | -9 | -3
SMILES | AHR activator | UCH37 DUB inh | Arrestin-AP2 inh | PolyA inhibitor | APOBEC3G inh | APOBEC3A inh
CNC(=S)N/N=C(\C)c1ccc(-n2ccnc2)cc1 | 6 | / | -5 | -14 | -8 | -6
C(=N\Nc1nc(-c2cccnc2)nc2ccccc12)/c1ccccc1 | 58* | / | 17 | 0 | -6 | -5
CC(=NCc1cccnc1)C1=C(O)c2ccccc2C1=O | 74* | 10 | -7 | -1 | -2 | 0
Cc1[nH]c2ccccc2c1-c1csc(NC(=O)CSCC(=O)O)n1 | 18 | 4 | 5 | 6 | 0 | 4
Cc1ccc(Nc2ncnc3c2oc2ccccc23)cc1 | 54* | -6 | 12 | -6 | -8 | 0
COc1ccc(C=NNC(=S)Nc2ccccc2)cc1COc1ccccc1F | / | 2 | / | / | / | /
O=c1[nH]c(/C(Cl)=C/c2c(F)cccc2Cl)nc2cc(Cl)ccc12 | 58* | -25 | 1 | -1 | -2 | 0
Cc1cc(C)c(C#N)c(OCC(=O)c2ccccc2)n1 | 52* | 6 | -6 | -10 | -2 | -2
O=C(O)C1CC(c2ccccc2)=Nc2ccccc2S1 (stereo not drawn) | 53* | 5 | -5 | 3 | -7 | -5
COc1ccc(S(=O)(=O)Nc2cccc3ccc(O)cc23)cc1 | 5 | 4 | 29 | 4 | -1 | 1
COc1cc(-c2nc3ccc4ccccc4c3c3c2CCC3)cc(OC)c1O | 5 | -31 | -15 | 2 | -4 | 6
O=C(Cc1ccccc1)NN=Cc1ccc(OC(=O)/C=C\c2ccco2)cc1 | / | 1 | / | / | / | /
COc1c(O)ccc(C=NNC(=O)c2ccc3c(c2)OCO3)c1[N+](=O)[O-] | / | 7 | / | / | / | /
COc1ccc(/C=C/C(=O)Nc2nonc2NC(C)=O)cc1 | 49* | / | 3 | 10 | -3 | 5
Cc1nccc(-c2ccc3c(c2)OCO3)n1 | 58* | -30 | 5 | 17 | -11 | 5
O=c1c2sc(-c3ccccc3)cc2nc2n1CCC2 | -22 | 3 | -7 | 113* | -5 | -4
CC1=NNC(=O)C1CCC(=O)NN=C/C=C/c1ccccc1 (stereo not drawn) | / | 3 | / | / | / | /
COc1ccc(/C=N/NC(=O)c2nc(-c3ccccc3)cc(-c3ccccc3)n2)cc1 | 20 | / | 27 | 13 | -5 | -2
COc1ccc(OCc2cc(C(=O)NC3CCOCC3)no2)c2ccccc12 | 17 | 24* | 3 | -19 | -9 | -5
CCCCC(C)=NNC(=O)Nc1ccccc1 | / | 3 | / | / | / | /
Cc1ccc(C(=O)NN=Cc2ccc(S(=O)(=O)O)o2)c(Cl)c1 | / | 3 | / | / | / | /
C(=C\c1nccc2c1[nH]c1ccccc12)/c1ccccc1 | 62* | / | 8 | -17 | -9 | -1
Cc1ccc(COc2ccc(C=NNC(=O)CN3CCCCC3)cc2)cc1 | / | 5 | / | / | / | /
COc1ccccc1NC(=S)N1CCC(c2nc3cc(C)c(C)cc3[nH]2)CC1 | 52* | 5 | -20 | 0 | -3 | 3
Cc1c(C(=O)NN=Cc2ccc(O)cc2)sc(=S)n1C | / | -5 | / | / | / | /
CC(=NN1CCN(c2ccc(Cl)cc2)CC1)c1ccco1 | / | 1 | / | / | / | /
C/C(=N/NC(=O)CC1N=C(Cc2ccccc2)NNC1=O)c1cccnc1 (stereo not drawn) | 62* | / | -27 | 3 | -8 | 1
